Reference: ChEMBL document CHEMBL1153729, “Structurally diverse limonoids from the fruits of Swietenia mahagoni” (2009)
Activity calls are given as the source filed them.

Key:
Escherichia coli = experiment: Antibacterial activity against Escherichia coli ATCC 25922 after 18 hrs; assay type: functional, organism-based
In short: (§1)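 Bacterial cells suspended in Mueller-Hinton broth at a final density of […]. Incubated aerobically with compounds in DMSO at 37 °C for 18 h, alongside DMSO-only blank cultures and an ofloxacin positive control. MIC taken as the lowest concentration giving complete inhibition of visible growth.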

Saccharomyces = experiment: Antifungal activity against Saccharomyces sake ATCC 26421 after 48 hrs; assay type: functional, organism-based
In short: (§2)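 Fungi grown in Sabouraud dextrose broth with compounds for 48 h at 37 °C. Blank cultures received a limited amount of DMSO. Amphotericin B, dissolved in DMSO, served as the positive control.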

Shigella flexneri = experiment: Antibacterial activity against Shigella flexneri ATCC 12022 after 18 hrs; assay type: functional, organism-based; in short: as §1
Nannizzia gypsea = experiment: Antifungal activity against Microsporum gypseum ATCC 14683 after 48 hrs; assay type: functional, organism-based; in short: as §2
Trichophyton rubrum = experiment: Antifungal activity against Trichophyton rubrum ATCC 10218 after 48 hrs; assay type: functional, organism-based; in short: as §2
Pseudomonas aeruginosa = experiment: Antibacterial activity against Pseudomonas aeruginosa ATCC 14502 after 18 hrs; assay type: functional, organism-based; in short: as §1
Kocuria rhizophila = experiment: Antibacterial activity against Micrococcus luteus ATCC 9341 after 18 hrs; assay type: functional; details: DC2201; in short: as §1
Candida albicans = experiment: Antifungal activity against Candida albicans ATCC 1600 after 48 hrs; assay type: functional, organism-based; in short: as §2
[1] = system: Staphylococcus epidermidis; experiment: Antibacterial activity against Staphylococcus epidermidis ATCC 12228 after 18 hrs; assay type: functional, organism-based; in short: as §1
Bacillus subtilis = experiment: Antibacterial activity against Bacillus subtilis ATCC 6633 after 18 hrs; assay type: functional, organism-based; in short: as §1
Staphylococcus aureus = experiment: Antibacterial activity against Staphylococcus aureus ATCC 25923 after 18 hrs; assay type: functional, organism-based; in short: as §1

Measured: Activity

CC1(C)[C@H](O)C[C@H](O)[C@]2(C)[C@H]3CC[C@@]4(C)[C@H](c5ccoc5)OC(=O)[C@H]5O[C@]54[C@]3(C)[C@H](O)C[C@@H]12
inactive: all assays above

COC(=O)C[C@H]1C(C)(C)[C@H](OC(=O)c2ccccc2)[C@]2(O)CC3=C4CC(=O)O[C@@H](c5ccoc5)[C@]4(C)CC[C@@H]3[C@@]1(C)C2=O
inactive: all assays above

COC(=O)C[C@H]1C(C)(C)[C@H](OC(C)=O)[C@]2(OC(C)=O)C=C3[C@H]([C@H](OC(C)=O)C[C@]4(C)[C@H]3CC(=O)O[C@H]4c3ccoc3)[C@@]1(C)C2=O
inactive: all assays above

CC(=O)O[C@H]1C[C@@H](OC(C)=O)C(C)(C)[C@@H]2C[C@@H](O)[C@]3(C)[C@H](CC[C@@]4(C)[C@H](c5ccoc5)OC(=O)[C@H]5O[C@@]534)[C@@]12C
inactive: all assays above

COC(=O)C[C@H]1C(C)(C)[C@H](O)[C@@H]2C=C3[C@H]([C@H](OC(C)=O)C[C@]4(C)[C@H]3CC(=O)O[C@H]4c3ccoc3)[C@@]1(C)C2=O
inactive: all assays above

COC(=O)C[C@H]1C(C)(C)[C@H](OC(C)=O)[C@@H]2C=C3[C@H]([C@H](OC(C)=O)C[C@]4(C)[C@H]3CC(=O)O[C@H]4c3ccoc3)[C@@]1(C)C2=O
inactive: all assays above

C=C1[C@@H]2CC[C@@]3(C)[C@H](c4ccoc4)OC(=O)C[C@]13O[C@H]1CC(=O)C(C)(C)[C@H](CC(=O)OC)[C@]12C
inactive: all assays above

COC(=O)C[C@H]1C(C)(C)C(=O)[C@@H]2C[C@]3(O)C4=CC(=O)O[C@@H](c5ccoc5)[C@]4(C)CC[C@@H]3[C@@]1(C)C2=O
inactive: all assays above
